Test system: MDA-MB-468
Assay: Cytotoxicity against human MDA-MB-468 cells assessed as cell growth at 10 uM after 48 hrs by SRB assay
Assay type: functional
Conditions: MDA-MB-468, 48 h, read-out: Activity
Method in brief: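 First stage of the NCI 60 human tumour cell line screen: a single dose is tested against every line. Cell growth is read as cellular protein by sulforhodamine B colorimetry after 48 h of drug exposure, with reference to a time-zero control and to untreated plates.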

Work on `O=C1c2ccccc2C(=O)c2c1ccc1nc3n(c21)CCS3` yielded a growth at 10 µM of 69.7%.
